Assay outcomes from PubChem.
E-selectin induc: E-selectin induction in HUVECs, primary screen, imaging, HUVEC, immunofluorescence imaging, single point; actives 0.37% (n = 260,000); activation, % at 7.58 µM; P16581; normalized: neutral wells 0, TNF-alpha wells 100;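 active = mean E-selectin-positive cell signal at least 10% of the positive control, reached in at least 60% of replicates, without over 20% cell loss; inconclusive = no rule given, readout overlaps actives, possibly toxicity-flagged; inactive = the rest, including those meeting only one limit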
Target sequence (P16581 whole entry, looked up): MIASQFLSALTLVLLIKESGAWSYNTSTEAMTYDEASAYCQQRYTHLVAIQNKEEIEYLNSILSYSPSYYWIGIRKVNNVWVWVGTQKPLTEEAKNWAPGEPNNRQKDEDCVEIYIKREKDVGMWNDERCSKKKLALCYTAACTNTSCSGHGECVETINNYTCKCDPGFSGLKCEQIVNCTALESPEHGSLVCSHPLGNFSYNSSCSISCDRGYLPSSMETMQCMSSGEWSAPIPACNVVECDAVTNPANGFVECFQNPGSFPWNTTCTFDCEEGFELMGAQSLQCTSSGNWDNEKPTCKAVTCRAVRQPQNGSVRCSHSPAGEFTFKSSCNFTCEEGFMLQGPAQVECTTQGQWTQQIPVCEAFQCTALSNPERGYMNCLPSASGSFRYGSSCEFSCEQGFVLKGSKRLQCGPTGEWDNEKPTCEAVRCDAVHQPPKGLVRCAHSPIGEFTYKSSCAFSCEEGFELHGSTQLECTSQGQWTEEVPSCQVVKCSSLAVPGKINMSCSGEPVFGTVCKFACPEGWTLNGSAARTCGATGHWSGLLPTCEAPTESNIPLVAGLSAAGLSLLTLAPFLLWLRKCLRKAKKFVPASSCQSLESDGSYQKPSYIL
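Assay system: HUVEC primary endothelial cells. Input: 3,000 HUVEC seeded per well. Doses: one compound dose added by pin transfer. Read-out basis: % PE-positive cells. Benchmarks: TNF-alpha high, DMSO low. Detection: immunofluorescence imaging. Buffer or medium: EGM-2, gelatin.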
C2C12 statin: suppressors of statin myotoxicity in C2C12 myotubes, primary screen, cell-based, single point, plate reader; actives 0.78% (n = 330,000); rescue of ATP level, % at 7.49 µM; C2C12 myotubes + simvastatin, ATP luminescence, 48 h; scaled: DMSO 0, geranylgeraniol control 100; AID 602340, 2012;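 active = mean ATP rescue above about 67%, or every replicate alone reaching that limit, limit read from the data, passing the limit was not always enough; inconclusive = no clear call, values can overlap the other calls; inactive = mean under the limit and some replicate under it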;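 note: myotubes were challenged with 10 µM simvastatin during compound exposure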
DENV2 CPE rescue: inhibitors of DENV2 cytopathic effect, primary screen, cell-based, plate reader, single concentration; DENV2-infected cells, cytopathic effect rescue; CPE inhibition, % at 9.99 µM; actives 1.7% (n = 350,000); AID 651640, 2012; in the data active = CPE inhibition above about 20%, passing the limit was not always enough; inconclusive = no clear call, values can overlap the other calls; tested in BHK-21 cells
Hits are given with their value; ! = a repeat was not active. Sampled rows, rich in hits. Any-hit rate of the full collection: about 2.2%.

For COC(=O)[C@@]1(Cc2ccc(F)cc2)[C@H]2c3cc(C(=O)N4CCCC4)n(Cc4ccccc4)c3C[C@H]2CN1C(=O)c1ccccc1 the results were E-selectin induc inactive and DENV2 CPE rescue inactive.
O=C(CCN1CCCCC1)NCC[C@H]1CC[C@H](NC(=O)C2CCC2)[C@H](CO)O1 was read as E-selectin induc inactive, C2C12 statin inactive and DENV2 CPE rescue inactive.
`C[C@@H]1CN([C@@H](C)CO)C(=O)CCCn2cc(nn2)CO[C@H]1CN(C)CC1CCCC1` gave E-selectin induc inactive, C2C12 statin inactive and DENV2 CPE rescue inactive.
`CCC(=O)N(C)C[C@H]1Oc2ncc(C#Cc3ccccc3)cc2C(=O)N([C@@H](C)CO)C[C@H]1C` gave E-selectin induc inactive, C2C12 statin inactive and DENV2 CPE rescue inactive.
For COc1ccc(NC(=O)N(C)C[C@H]2Oc3ccc(NS(=O)(=O)c4ccccc4)cc3C(=O)N([C@H](C)CO)C[C@@H]2C)cc1 the results were E-selectin induc inactive, C2C12 statin inactive and DENV2 CPE rescue 29.
`Cc1noc(C)c1S(=O)(=O)N(C)C[C@@H]1OCCCC[C@H](C)Oc2ccc(NC(=O)NC(C)C)cc2C(=O)N([C@@H](C)CO)C[C@H]1C` gave DENV2 CPE rescue inactive.
`O=C(C1CCCCC1)N1CCC2CC1c1cc(N3CCCCC3)ccc12` (configuration not stated) gave C2C12 statin inactive and DENV2 CPE rescue inactive.
Cc1cccc(C(=O)Nc2cc(OCc3cccc(F)c3)c(Cl)cc2Cl)c1 was read as E-selectin induc inactive and C2C12 statin 113.
Screening Cc1cccc(NC(=O)c2ccc(OC3CSC3)cc2)c1 returned C2C12 statin 105.
For O=C1CN(Cc2ccc(F)cc2)C[C@H]2[C@H](c3ccc(Br)cc3)[C@@H](CO)N12 the results were E-selectin induc inactive and DENV2 CPE rescue inactive.
`C[C@@H]1CN([C@@H](C)CO)C(=O)c2cc(-c3ccc(F)cc3)cnc2O[C@@H]1CN(C)CC1CCCC1` gave E-selectin induc inactive, C2C12 statin inactive and DENV2 CPE rescue inactive.
C[C@H]1CN([C@@H](C)CO)C(=O)Cc2cc(NS(=O)(=O)c3ccc(F)cc3)ccc2O[C@@H]1CN(C)Cc1ccc(Cl)c(Cl)c1 was read as E-selectin induc inactive and C2C12 statin 68.8.
For O=C1C2(CCC13COC(c1ccc(O)cc1)OC3)COC(c1ccc(O)cc1)OC2 (configuration not stated) the results were C2C12 statin inactive.
C[C@@H]1CN([C@H](C)CO)S(=O)(=O)c2ccc(Br)cc2O[C@@H]1CN(C)C(=O)CN1CCOCC1 was read as E-selectin induc inactive, C2C12 statin inactive and DENV2 CPE rescue 55!.
Screening CCc1ccc(NC(=O)CN(c2cccc(C)c2)S(C)(=O)=O)cc1 returned C2C12 statin 99.9 and DENV2 CPE rescue inactive.
For O=C1NN=C(c2ccccc2)CC1c1ccc(Cl)cc1Cl (configuration not stated) the results were C2C12 statin inactive and DENV2 CPE rescue inactive.
Screening C[C@@H]1CN([C@@H](C)CO)C(=O)c2cc(NS(C)(=O)=O)ccc2O[C@@H](C)CCCCO[C@H]1CN(C)C(=O)c1ccncc1 returned E-selectin induc inactive and DENV2 CPE rescue 69.
For CC(C)c1cc(-c2cc(C(=O)NCc3ccccc3)on2)nc(NCC2CC2)n1 the results were E-selectin induc inactive, C2C12 statin inactive and DENV2 CPE rescue inactive.
For CCC(=O)Nc1ccc2c(c1)C(=O)N(C)[C@H]1CC[C@H](CC(=O)NCCOC)O[C@H]1CO2 the results were E-selectin induc inactive, C2C12 statin inactive and DENV2 CPE rescue inactive.
Screening Cc1cccc(C(=O)Nc2nnc(-c3ccc(C(C)(C)C)cc3)s2)c1 returned C2C12 statin 83.
C[C@@H]1CN([C@@H](C)CO)S(=O)(=O)c2ccc(C#Cc3ccccc3F)cc2O[C@@H]1CN(C)CC1CC1 was read as E-selectin induc inactive, C2C12 statin inactive and DENV2 CPE rescue inactive.
`CCCCCCCCN1C(=O)[C@H](CC(=O)NCCCC)C[C@@]2(C(=O)OCC)CCCC=C12` gave DENV2 CPE rescue inactive.
For C[C@H]1CN([C@@H](C)CO)C(=O)c2cc(C#Cc3cccc(F)c3)cnc2O[C@H]1CN(C)C(=O)C1CCC1 the results were E-selectin induc inactive, C2C12 statin inactive and DENV2 CPE rescue inactive.
COC(=O)C[C@H]1CC[C@@H]2[C@@H](COc3ccc(NC(=O)c4ccc(OC)cc4)cc3C(=O)N2C)O1 was read as E-selectin induc inactive, C2C12 statin inactive and DENV2 CPE rescue inactive.
Screening COc1ccc(-c2ccc3c(c2)[C@H]2[C@H](CCN2S(=O)(=O)c2ccccc2F)[C@H](CO)N3C)cc1 returned E-selectin induc inactive, C2C12 statin inactive and DENV2 CPE rescue inactive.
For O=C(CCSc1nnc(-c2ccccc2)o1)N1CCOCC1 the results were DENV2 CPE rescue 26.8.
C/C=C/c1ccc(C2[C@H]3CNC[C@@H]2N3Cc2cccc(C(F)(F)F)c2)cc1 (some centres not stated) was read as E-selectin induc inactive and DENV2 CPE rescue inactive.
For C[C@H](CO)N1C[C@H](C)[C@H](CN(C)Cc2ccc(Cl)c(Cl)c2)Oc2ccc(NS(=O)(=O)c3ccc(F)cc3)cc2CC1=O the results were E-selectin induc inactive and C2C12 statin inactive.
Screening NS(=O)(=O)c1ccc(CCNCC(=O)NC2CC2)cc1 returned E-selectin induc inactive, C2C12 statin inactive and DENV2 CPE rescue inactive.
For O=C(C[C@H]1CC[C@H](NC(=O)Cc2cccnc2)[C@H](CO)O1)Nc1ccc(-c2ccccc2)cc1 the results were E-selectin induc inactive, C2C12 statin inactive and DENV2 CPE rescue inactive.
For Cc1cccc(N2C(=O)N3[C@H](c4ccc(Br)cc4)[C@@H]4C(=O)N(C(C)(C)C)C(=O)[C@@H]4[C@]3(C)C2=O)c1 the results were E-selectin induc inactive, C2C12 statin inactive and DENV2 CPE rescue 26.
For C[C@H](CO)N1C[C@H](C)[C@H](CN(C)C)Oc2ccc(N(C)C)cc2CC1=O the results were E-selectin induc inactive, C2C12 statin inactive and DENV2 CPE rescue inactive.
C[C@@H]1CCCCO[C@H](CN(C)S(=O)(=O)c2ccccc2)[C@@H](C)CN([C@@H](C)CO)C(=O)c2cc(NS(=O)(=O)c3ccc(F)cc3)ccc2O1 was read as E-selectin induc inactive and DENV2 CPE rescue 25.
`CCC(=O)N[C@@H]1C=C[C@@H](CC(=O)NCc2ccccc2OC)O[C@H]1CO` gave E-selectin induc inactive, C2C12 statin inactive and DENV2 CPE rescue inactive.
Screening O=C(C[C@@H]1C[C@H]2c3cc(NS(=O)(=O)c4ccc(F)cc4)ccc3O[C@H]2[C@@H](CO)O1)NCCc1ccccc1 returned E-selectin induc inactive, C2C12 statin inactive and DENV2 CPE rescue inconclusive.
Screening C[C@@H]1COC(=O)[C@H](CC(=O)OC(C)(C)C)C/C=C\C[C@H](CC(=O)NCCO)C(=O)N1 returned E-selectin induc inactive, C2C12 statin inactive and DENV2 CPE rescue inactive.
COCCN(C[C@H]1N[C@H](CO)[C@@H]1c1ccc(-c2ccc(F)cc2)cc1)C(C)=O was read as E-selectin induc inactive, C2C12 statin inactive and DENV2 CPE rescue 35.
